Experimental data taken from ChEMBL document CHEMBL3608263, “Identification and optimisation of 4,5-dihydrobenzo[1,2-d:3,4-d]bisthiazole and 4,5-dihydrothiazolo[4,5-h]quinazoline series of selective phosphatidylinositol-3 kinase alpha inhibitors” (Bioorg Med Chem Lett, 2015).
≈ marks a conversion by molar mass, not a printed value.

Key:
[1] = Volume of distribution at steady state in Sprague-Dawley rat at 1 mg/kg, iv and 3 mg/kg, po; type: ADME, organism-based; settings: in vivo, read-out: Vdss
Outline: (§1)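 Female Sprague-Dawley rats, conscious, permanently cannulated, with free access to food. Dosed 1.0 mg kg-1 intravenously and 3.0 mg kg-1 orally. Blood levels sampled from 5 minutes to 48 h post dose.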

[2] = Permeability across apical to basolateral side in human Caco2 cells; type: ADME, cell-based; settings: Caco-2, read-out: permeability
[3] = Solubility of the compound at pH 6.8 by high throughput equilibrium method; type: physicochemical; settings: buffer
Rattus norvegicus [4] = test: Dose normalized AUC in Sprague-Dawley rat at 1 mg/kg, iv; type: ADME, organism-based; settings: in vivo; outline: as §1
[5] = Oral bioavailability in Sprague-Dawley rat at 3 mg/kg; type: ADME, organism-based; settings: in vivo; outline: as §1
[6] = Permeability across basolateral to apical side in human Caco2 cells; type: ADME, cell-based; settings: Caco-2, read-out: permeability
Rattus norvegicus [7] = test: Dose normalized AUC in Sprague-Dawley rat at 3 mg/kg, po; type: ADME, organism-based; settings: in vivo; outline: as §1
[8] = Plasma concentration in athymic nude mouse xenografted with Rat1-myr-p110alpha tumor at 50 mg/kg, po measured after 16 hrs; type: ADME, organism-based
Outline: (§2)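 Female athymic mice bearing subcutaneous Rat1-myr-p110α xenografts were given one oral dose of 50 mg kg-1, as suspension or solution. At set time points, groups of n = 4 were sacrificed. Tumors were flash-frozen, pulverized and analysed by Western blot for Ser473 p-Akt. Compound was quantified in plasma in parallel.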

Plasma = test: Drug uptake in plasma of athymic nude mouse xenografted with Rat1-myr-p110alpha tumor at 50 mg/kg, po measured at 8 hrs; type: ADME, organism-based; settings: in vivo; outline: as §2
[9] = Plasma concentration in athymic nude mouse xenografted with Rat1-myr-p110alpha tumor at 50 mg/kg, po measured up to 8 hrs; type: ADME, organism-based; outline: as §2

Compound	Vd [1]	Papp A→B [2]	solubility thermodynamic [3]	AUC/dose (Rattus norvegicus [4])	bioavailability [5]	Papp B→A [6]	AUC/dose (Rattus norvegicus [7])	also measured
CN(C)C[C@@]1(C(N)=O)CCCN1C(=O)Nc1nc2c(s1)-c1nc(C(C)(C)C)ncc1CC2	3.2 L/kg	52 nm/s	> 1000 µM	1444 nmol·h/L	77%	158 nm/s	1116 nmol·h/L	
C[C@@H]1CCN(C(=O)Nc2nc3c(s2)-c2nc(C(C)(C)C(F)(F)F)ncc2CC3)[C@@H]1C(N)=O			9 µM (≈ 4.22 µg/mL)					
Cc1nc(NC(=O)N2CCC[C@H]2C(N)=O)sc1-c1ccnc(C(C)(C)C)n1	1.3 L/kg			1128 nmol·h/L	18%		199 nmol·h/L	
CC(C)(C)c1ncc2c(n1)-c1sc(NC(=O)N3CC[C@@H]4C[C@@]43C(N)=O)nc1CC2	0.6 L/kg		51 µM (≈ 21 µg/mL)	16472 nmol·h/L	83%		13599 nmol·h/L	concentration at 16 h [8]: 1 µM; Drug uptake (Plasma): Active
CC(C)(C)c1nc2c(s1)CCc1nc(NC(=O)N3CCC[C@@]3(C)C(N)=O)sc1-2		121 nm/s	310 µM (≈ 130 µg/mL)			156 nm/s		
C[C@@H]1CCN(C(=O)Nc2nc3c(s2)-c2nc(C(C)(C)C)ncc2CC3)[C@@H]1C(N)=O	0.5 L/kg	34 nm/s	71 µM (≈ 29.4 µg/mL)	5241 nmol·h/L	36%	217 nm/s	1874 nmol·h/L	
Cc1nc(NC(=O)N2CCC[C@H]2C(N)=O)sc1-c1ccnc(C(C)(C)C(F)(F)F)c1 [ALPELISIB]		38 nm/s				183 nm/s		
CN(C)[C@@H]1C[C@@H](C(N)=O)N(C(=O)Nc2nc3c(s2)-c2nc(C(C)(C)C)ncc2CC3)C1			500 µM (≈ 222 µg/mL)					
CC(C)(C)c1ncc2c(n1)-c1sc(NC(=O)N3CCC[C@@]3(C)C(N)=O)nc1CC2		34 nm/s	60 µM (≈ 24.9 µg/mL)			255 nm/s		
Cc1nc(NC(=O)N2CCC[C@H]2C(N)=O)sc1-c1csc(C(C)(C)C)n1	2 L/kg	123 nm/s		561 nmol·h/L	2%	156 nm/s	70 nmol·h/L	
CN(C)C[C@@H]1CCN(C(=O)Nc2nc3c(s2)-c2nc(C(C)(C)C)ncc2CC3)[C@@H]1C(N)=O			276 µM (≈ 126 µg/mL)					

Further lines, with some results ahead:

Vd [1]	Papp A→B [2]	solubility thermodynamic [3]	AUC/dose (Rattus norvegicus [4])	bioavailability [5]	Papp B→A [6]	AUC/dose (Rattus norvegicus [7])	Compound	also measured
		351 µM (≈ 147 µg/mL)					CC(C)(C)c1nc2c(s1)CCc1nc(NC(=O)N3CC[C@@H]4C[C@@]43C(N)=O)sc1-2	
24 L/kg	7.6 nm/s		956 nmol·h/L	56%	68.7 nm/s	531 nmol·h/L	CN(C)C[C@@H]1CCN(C(=O)Nc2nc3c(s2)-c2nc(C(C)(C)C)sc2CC3)[C@@H]1C(N)=O	
		55 µM (≈ 22.2 µg/mL)					NC(=O)[C@@H]1CCCN1C(=O)Nc1nc2c(s1)-c1nc(CC3CC3)sc1CC2	
		9 µM (≈ 3.78 µg/mL)					C[C@@H]1CCN(C(=O)Nc2nc3c(s2)-c2nc(C(C)(C)C)sc2CC3)[C@@H]1C(N)=O	
0.4 L/kg		65 µM (≈ 26.4 µg/mL)	4132 nmol·h/L	39%		1585 nmol·h/L	CC(C)(C)c1nc2c(s1)CCc1nc(NC(=O)N3CCC[C@H]3C(N)=O)sc1-2	
		125 µM (≈ 50.1 µg/mL)					CC(C)(C)c1ncc2c(n1)-c1sc(NC(=O)N3CCC[C@H]3C(N)=O)nc1CC2	
		< 4 µM					C[C@H]1CCN(C(=O)Nc2nc3c(s2)-c2nc(C(C)(C)C)sc2CC3)[C@@H]1C(N)=O	
		14 µM (≈ 6.63 µg/mL)					C[C@@H]1CCN(C(=O)Nc2nc3c(s2)-c2nc(C(C)(C)C(F)(F)F)sc2CC3)[C@@H]1C(N)=O	concentration at 8 h [9]: > 1 µM
